Drawing on PubChem BioAssay, this text covers viability, differential viability (reversal) and inhibition for 18 compounds.

Assay [1] is described as follows: reduced viability of SK-BR-3 breast cancer cells – cell-based, 24 h, human, pilot screen (AID 572;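 active = viability at or below 10% of carrier control in both of two separate runs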;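 also: compound exposure lasted between 18 and 24 h rather than exactly 24 h; 100% = carrier-treated control wells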). The settings on record: SK-BR-3 viability, CellTiter-Glo luminescence, at 10 µM, stronger effect = lower value.
Assay [2] in a line: HUVEC growth inhibition – cell-based, human, primary screen (AID 575;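 active = viability at or below 30% in both replicate assays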;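 also: 100% = median of untreated cell wells with 0.1% DMSO on each plate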). The note with it: HUVEC proliferation, CellTiter-Glo luminescence, 72 h; at 10 µM; stronger effect = lower value. Put shortly: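 Assay system: primary human umbilical vein endothelial cells / Buffer or medium: endothelial basal medium with 2% FBS plus growth supplements / Compound dosing: one dose, 10 µM final, 0.1% DMSO / Timing: 72 h treatment at 37 °C / Signal: CTG luminescence / Benchmarks: 32 DMSO-only cell-control wells (high), 32 MePR drug-control wells (low) per plate / Plate: collagen-coated 384-well format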
On the technique in general: In ATP-based viability assays light output follows the ATP content of the culture.

Assay [3] is described as follows: H69AR cell proliferation blockers – human, duplicate replicates, primary screen (AID 580;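 active = viability at or under a set limit in both replicates, limit being median viability minus 3 SD, cut at about 48% in these data, passing the limit was not always enough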;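 also: 100% = mean luminescence of untreated wells and 0% = no signal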). The note with it: H69AR lung tumor cells viability, ATP luminescence, 72 h; at 10 µM; stronger effect = lower value.
A short description of assay [4]: MRP1 drug-resistance reversers in H69AR cells – cell-based, doxorubicin co-treatment, pilot screen (AID 601;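 active = viability loss from added drug above about 55%, and viability with drug at most 40%, in both replicates, limit read from the data, passing the limit was not always enough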). The note with it: CellTiter-Glo, 72 h, at 10 µM; for differential viability (reversal): stronger effect = higher value.
The nature of assay [5]: yeast transport mutant growth inhibition pilot in 384-well plates, post-Golgi transport modulator project (AID 636; in the data active = inhibition above about 31%). The note with it: absorbance 615 nm, about 18 h, stronger effect = higher value.
Assay [6] in a line: growth suppression of yeast trafficking mutant, preliminary HTS, modulators of trafficking downstream of Golgi apparatus project, 1536-format plate, OD 615 nm (AID 637). The settings on record: yeast transport mutant growth, absorbance 615 nm, 18 h; stronger effect = higher value.
Setting [7] is: H69AR cells + 2 uM doxorubicin, measured here: viability with 2 uM doxorubicin, stronger effect = lower value.
[8] abbreviates: H69AR cells, compound alone cytotoxicity.

Calls of active or inactive are those of the source. Rule as the data show it, unless noted: active = inhibition above about 30%; inactive = the rest.

The viability is a read-out of living cells in per cent, often relative to untreated cells. In general, inhibition refers to the relative decrease from the control value, in per cent.

Turning to `COCc1[nH]nc2c1C(c1cc(OC)c(O)c(OC)c1)C(C#N)=C(N)O2` (centres undefined), the viability in assay [1] is 98% (inactive); in assay [2], 102% (inactive); in assay [3] it was 93% (inactive); in assay [4] (setting [7]) it was 95%; in assay [4] (setting [8]), 93%. In addition, the differential viability (reversal) in assay [4] (H69AR cells + 2 uM doxorubicin) is -2% (inactive). Moreover, the inhibition in assay [5] is -10.3% (inactive); in assay [6], 4.03% (inactive).
Turning to `CCCCOC(=O)c1cccc(NC(=O)CC)c1`, the viability is 113% (inactive) in assay [1]; 91.1% (inactive) in assay [2]; 89.6% (inactive) in assay [3]; 88.3% in assay [4] (setting [7]); 89.6% in assay [4] (setting [8]). Moreover, in assay [4] (H69AR cells + 2 uM doxorubicin), the differential viability (reversal) is 1.34% (inactive). Further, the figures for the inhibition in assay [5] and in assay [6] were 5.71% (inactive) and 13.4% (inactive), respectively.
For `COc1ccc(C(=O)Nc2ccc(S(=O)(=O)Nc3onc(C)c3C)cc2)cc1`, the viability in assay [1] is 91% (inactive); in assay [2] it was 108% (inactive); in assay [3] it was 117% (inactive); in assay [4] (setting [7]), 93.4%; in assay [4] (setting [8]), 117%. In addition, the differential viability (reversal) in assay [4] (H69AR cells + 2 uM doxorubicin) was 23.6% (inactive). Also, the inhibition in assay [5] is -2.03% (inactive); in assay [6] it was -0.91% (inactive).
On to `Clc1cccc(-c2nnc3sc(-c4ccccc4)nn23)c1`, for which the viability in assay [1] was 86% (inactive); in assay [2], 124% (inactive); in assay [3] it was 89.5% (inactive); in assay [4] (setting [7]), 92.6%; in assay [4] (setting [8]) it was 89.5%. Moreover, in assay [4] (H69AR cells + 2 uM doxorubicin), the differential viability (reversal) was -3.02% (inactive). The inhibition was -0.27% (inactive) in assay [5] and -4% (inactive) in assay [6].
Take `Cc1c(CNCc2cccs2)c(C(=O)O)c(C)n1Cc1ccccc1`: the viability in assay [1] was 91% (inactive); in assay [2], 109% (inactive); in assay [3], 99.8% (inactive); in assay [4] (setting [7]), 94.2%; in assay [4] (setting [8]), 99.8%. Moreover, the differential viability (reversal) in assay [4] (H69AR cells + 2 uM doxorubicin) is 5.63% (inactive). Moreover, the inhibition in assay [5] is -3.97% (inactive); in assay [6], 0.18% (inactive).
As to `Cc1noc(C)c1CSc1nc2ccccc2s1`, the viability in assay [1] was 82% (inactive); in assay [2] it was 80.8% (inactive); in assay [3] it was 67.8% (inactive); in assay [4] (setting [7]), 70.9%; in assay [4] (setting [8]), 67.8%. Further, in assay [4] (H69AR cells + 2 uM doxorubicin), the differential viability (reversal) was -3.12% (inactive). Also, the figures for the inhibition in assay [5] and in assay [6] were -1.43% (inactive) and -4.1% (inactive), respectively.
On to `N#CC1=C(N)N2C(=C(C#N)C13CCCCC3)SC1CCCCC12O` (centres undefined), for which the viability was 72% (inactive) in assay [1]; 88.2% (inactive) in assay [2]; 76.1% (inactive) in assay [3]; 69.4% in assay [4] (setting [7]); 76.1% in assay [4] (setting [8]). The differential viability (reversal) in assay [4] (H69AR cells + 2 uM doxorubicin) was 6.71% (inactive). The inhibition in assay [5] was -3.01% (inactive); in assay [6], 8.91% (inactive).
In the case of `CC(=O)OC(C)C[N+](C)(C)C` (centres undefined), the viability was 103% (inactive) in assay [1]; 86.7% (inactive) in assay [2]; 104% (inactive) in assay [3]; 89.3% in assay [4] (setting [7]); 104% in assay [4] (setting [8]). Also, the differential viability (reversal) in assay [4] (H69AR cells + 2 uM doxorubicin) was 14.9% (inactive). The inhibition in assay [5] was -5.97% (inactive); in assay [6] it was 3.5% (inactive).
Turning to `Cn1c(=O)[nH]c(=O)c2c1nc(Br)n2Cc1ccccc1F`, the viability is 116% (inactive) in assay [1]; 78% (inactive) in assay [2]; 86.9% (inactive) in assay [3]; 70.2% in assay [4] (setting [7]); 86.9% in assay [4] (setting [8]). The differential viability (reversal) in assay [4] (H69AR cells + 2 uM doxorubicin) was 16.6% (inactive). Besides, the inhibition in assay [5] was 3.15% (inactive); in assay [6], 3.87% (inactive).
With `Cc1ccc(S(=O)(=O)N2CCN(C(=O)CSc3nc4ccccc4c(=O)[nH]3)CC2)c(C)c1`, the viability was 99% (inactive) in assay [1]; 77.4% (inactive) in assay [2]; 85.1% (inactive) in assay [3]; 68.2% in assay [4] (setting [7]); 85.1% in assay [4] (setting [8]). Moreover, in assay [4] (H69AR cells + 2 uM doxorubicin), the differential viability (reversal) is 16.8% (inactive). Further, the inhibition in assay [5] is -6.53% (inactive); in assay [6] it was -3.64% (inactive).
As to `CC1CN(C(=O)CSc2nnc(-c3ccc(Cl)cc3)n2C)CC(C)O1` (centres undefined), the viability in assay [1] was 78% (inactive); in assay [2], 110% (inactive); in assay [3], 99.5% (inactive); in assay [4] (setting [7]) it was 94.2%; in assay [4] (setting [8]), 99.5%. Further, the differential viability (reversal) in assay [4] (H69AR cells + 2 uM doxorubicin) is 5.23% (inactive). Besides, the inhibition in assay [5] was -6.08% (inactive); in assay [6], 2.91% (inactive).
On to `CCCN(CCC)S(=O)(=O)c1ccc(C(=O)O)cc1`, for which the viability was 99% (inactive) in assay [1]; 96.2% (inactive) in assay [2]; 97.2% (inactive) in assay [3]; 87.1% in assay [4] (setting [7]); 97.2% in assay [4] (setting [8]). The differential viability (reversal) in assay [4] (H69AR cells + 2 uM doxorubicin) was 10.1% (inactive). The inhibition is -0.52% (inactive) in assay [5] and -1.5% (inactive) in assay [6].
For the compound `O=C(Cn1cnc2c(cnn2-c2ccc(F)cc2)c1=O)N1CCN(c2ccccc2)CC1`, the viability was 97% (inactive) in assay [1]; 94% (inactive) in assay [2]; 70.3% (inactive) in assay [3]; 65.8% in assay [4] (setting [7]); 70.3% in assay [4] (setting [8]). Also, in assay [4] (H69AR cells + 2 uM doxorubicin), the differential viability (reversal) was 4.54% (inactive). For the same compound, the figures for the inhibition in assay [5] and in assay [6] were 0.39% (inactive) and -5.57% (inactive), respectively.
Consider `COc1ccccc1-c1nc2n(n1)C(c1ccc(Cl)cc1)C(C(N)=O)=C(C)N2` (centres undefined), for which the viability was 126% (inactive) in assay [1]; 89.8% (inactive) in assay [2]; 83.5% (inactive) in assay [3]; 87.9% in assay [4] (setting [7]); 83.5% in assay [4] (setting [8]). The differential viability (reversal) in assay [4] (H69AR cells + 2 uM doxorubicin) is -4.36% (inactive). In addition, the inhibition was -0.91% (inactive) in assay [5] and -3.61% (inactive) in assay [6].
In the case of `O=C1c2ccccc2C(=O)N1CCN1CCCCC1`, the viability is 98% (inactive) in assay [1]; 129% (inactive) in assay [2]; 103% (inactive) in assay [3]; 99.4% in assay [4] (setting [7]); 103% in assay [4] (setting [8]). Besides, in assay [4] (H69AR cells + 2 uM doxorubicin), the differential viability (reversal) is 4.01% (inactive). For the same compound, the inhibition in assay [5] was 3.38% (inactive); in assay [6], -1.64% (inactive).
Take `Nc1nnnn1NCc1cccc(OCc2ccccc2)c1`: the viability in assay [1] was 112% (inactive); in assay [2] it was 88.8% (inactive); in assay [3] it was 104% (inactive); in assay [4] (setting [7]), 89%; in assay [4] (setting [8]), 104%. Further, the differential viability (reversal) in assay [4] (H69AR cells + 2 uM doxorubicin) is 15.4% (inactive). Moreover, the inhibition in assay [5] was -7.95% (inactive); in assay [6], 3.71% (inactive).
For `Cc1cc(C)cc(OCC(=O)NC2=NCCS2)c1`, the viability is 100% (inactive) in assay [1]; 87.5% (inactive) in assay [2]; 96.1% (inactive) in assay [3]; 93.3% in assay [4] (setting [7]); 96.1% in assay [4] (setting [8]). Besides, the differential viability (reversal) in assay [4] (H69AR cells + 2 uM doxorubicin) was 2.82% (inactive). Moreover, the inhibition in assay [5] was 0.39% (inactive); in assay [6], 1.48% (inactive).
In the case of `O=C1NC(c2cccnc2)C(C(=O)c2cccs2)C(O)(C(F)(F)F)N1` (centres undefined), the viability was 116% (inactive) in assay [1]; 113% (inactive) in assay [2]; 103% (inactive) in assay [3]; 97.7% in assay [4] (setting [7]); 103% in assay [4] (setting [8]). Besides, the differential viability (reversal) in assay [4] (H69AR cells + 2 uM doxorubicin) is 4.9% (inactive). In addition, the inhibition in assay [5] was -0.27% (inactive); in assay [6] it was -0.18% (inactive).
